In ChEMBL document CHEMBL5653605, “Reduced VEGF production, angiogenesis, and vascular regrowth contribute to the antitumor properties of dual mTORC1/mTORC2 inhibitors” (Cancer Res, 2011) one finds Activity, inhibition and IC50 data, which are given here for one molecule.

The source made the active and inactive calls. The calls are words filed in the database; no cut-off is given here.

In one assay the test system is GEO. The assay is described as follows: Antitumor activity against human GEO cells xenografted in nu/nu CD-1 mouse assessed as slower tumor growth at 75 mg/kg administered twice a day for 14 days and measured twice weekly. The assay is classed as functional, organism-based. The settings on record: time 14.0 day.
The subject of assay [1] is Mus musculus. The assay is described as follows: In vivo inhibition of AKT phosphorylation in RIP-Tag2 mouse with pancreatic islet cell carcinoma 75 mg/kg, po bid administered via gavage and measured after 7 days by immunohistochemistry. The following applies: time 7.0 day. The assay is classed as functional, organism-based. In short, it runs like this:
(§1)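 RIP-Tag2 mice aged 9–10 weeks dosed 75 mg/kg BID by gavage for 7 days, vehicle Labrifil or water; perfusion fixation, 60–80 µm tumor sections immunostained for phospho-4E-BP1, phospho-Akt or phospho-S6K with CD31; fluorescence/confocal imaging; 3–8 mice per group.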

The subject of assay [2] is Mus musculus. The assay is described as follows: In vivo inhibition of S6K phosphorylation in RIP-Tag2 mouse with pancreatic islet cell carcinoma 75 mg/kg, po bid administered via gavage and measured after 7 days by immunohistochemistry. The assay is classed as functional, organism-based. The settings on record: time 7.0 day. In short, it runs like this: as §1
Assay [3] has as its system Pancreatic islet cell carcinoma. The assay is described as follows: Antitumor activity against pancreatic islet cell carcinoma in RIP-Tag2 mouse assessed as reduction in VEGF-A expression at 75 mg/kg, po bid administered via gavage and measured after 1 to 7 days by immunoprecipitation based densitometric analysis relative to control. It counts as functional. Also noted: scale not given: the % may be the effect or the level left. The following applies: time 1-7 day. Put shortly: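 VEGF in tumor lysates from treated RIP-Tag2 mice (9–10 weeks old at start; 75 mg/kg gavage BID or 20 mg/kg ip QD) measured with mouse angiogenesis antibody arrays, read as pixel density. 3–8 mice/group, SEM; ANOVA with Fisher PLSD.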

For assay [4] the test system is unchanged. Kind of assay: Antivascular activity against pancreatic islet cell carcinoma in RIP-Tag2 mouse assessed as reduction in CD31-positive tumor blood vessels at 75 mg/kg, po bid administered via gavage and measured after 1 to 4 days by immunohistochemical staining based fluorescence microscopic analysis. The assay is classed as functional, organism-based. The following applies: time 1-4 day.

In assay [5] the target is Epidermal growth factor receptor (Homo sapiens, UniProt P00533). The assay is described as follows: Inhibition of EGFR phosphorylation (unknown origin) by cell based assay.
Assay [6] deals with Proto-oncogene tyrosine-protein kinase Src (Homo sapiens, UniProt P12931). The assay is described as follows: Inhibition of SRC (unknown origin) assessed as reduction in phosphorylated FAK level by cell based assay.
The target of assay [7] is Phosphatidylinositol 4,5-bisphosphate 3-kinase catalytic subunit gamma isoform (Homo sapiens, UniProt P48736). The assay is described as follows: Inhibition of PI3Kgamma (unknown origin) at 3 uM by Ambit Kinomescan assay relative to control.
Sequence of Phosphatidylinositol 4,5-bisphosphate 3-kinase catalytic subunit gamma isoform (P48736 whole entry, looked up, canonical isoform): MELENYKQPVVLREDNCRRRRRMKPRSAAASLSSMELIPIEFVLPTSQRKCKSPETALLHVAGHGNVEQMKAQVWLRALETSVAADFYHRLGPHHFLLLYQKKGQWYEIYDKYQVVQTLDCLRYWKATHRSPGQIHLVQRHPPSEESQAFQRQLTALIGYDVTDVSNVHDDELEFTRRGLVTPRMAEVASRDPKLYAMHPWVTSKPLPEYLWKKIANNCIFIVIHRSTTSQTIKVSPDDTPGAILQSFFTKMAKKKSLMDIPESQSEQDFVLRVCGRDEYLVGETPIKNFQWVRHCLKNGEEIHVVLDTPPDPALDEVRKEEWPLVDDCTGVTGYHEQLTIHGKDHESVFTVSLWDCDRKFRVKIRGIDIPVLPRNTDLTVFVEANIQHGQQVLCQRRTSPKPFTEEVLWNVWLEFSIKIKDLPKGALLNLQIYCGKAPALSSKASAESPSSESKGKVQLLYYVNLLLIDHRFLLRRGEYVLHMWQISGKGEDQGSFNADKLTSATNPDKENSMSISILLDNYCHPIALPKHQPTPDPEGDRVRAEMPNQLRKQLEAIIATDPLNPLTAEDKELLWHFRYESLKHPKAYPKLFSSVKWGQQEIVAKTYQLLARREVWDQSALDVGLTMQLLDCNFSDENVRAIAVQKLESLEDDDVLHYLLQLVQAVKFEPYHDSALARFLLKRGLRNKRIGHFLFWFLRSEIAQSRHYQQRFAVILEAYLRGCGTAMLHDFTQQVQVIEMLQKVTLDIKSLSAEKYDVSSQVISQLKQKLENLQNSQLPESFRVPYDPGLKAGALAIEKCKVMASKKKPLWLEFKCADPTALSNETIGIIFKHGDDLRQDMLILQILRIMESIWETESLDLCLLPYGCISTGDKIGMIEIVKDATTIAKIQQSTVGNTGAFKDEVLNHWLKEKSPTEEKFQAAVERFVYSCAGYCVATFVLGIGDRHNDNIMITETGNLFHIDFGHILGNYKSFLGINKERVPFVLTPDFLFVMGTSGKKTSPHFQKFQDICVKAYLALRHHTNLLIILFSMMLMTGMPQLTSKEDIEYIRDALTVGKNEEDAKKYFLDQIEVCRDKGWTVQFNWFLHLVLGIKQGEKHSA

Sequence of Proto-oncogene tyrosine-protein kinase Src (P12931 2-536 limits assumed): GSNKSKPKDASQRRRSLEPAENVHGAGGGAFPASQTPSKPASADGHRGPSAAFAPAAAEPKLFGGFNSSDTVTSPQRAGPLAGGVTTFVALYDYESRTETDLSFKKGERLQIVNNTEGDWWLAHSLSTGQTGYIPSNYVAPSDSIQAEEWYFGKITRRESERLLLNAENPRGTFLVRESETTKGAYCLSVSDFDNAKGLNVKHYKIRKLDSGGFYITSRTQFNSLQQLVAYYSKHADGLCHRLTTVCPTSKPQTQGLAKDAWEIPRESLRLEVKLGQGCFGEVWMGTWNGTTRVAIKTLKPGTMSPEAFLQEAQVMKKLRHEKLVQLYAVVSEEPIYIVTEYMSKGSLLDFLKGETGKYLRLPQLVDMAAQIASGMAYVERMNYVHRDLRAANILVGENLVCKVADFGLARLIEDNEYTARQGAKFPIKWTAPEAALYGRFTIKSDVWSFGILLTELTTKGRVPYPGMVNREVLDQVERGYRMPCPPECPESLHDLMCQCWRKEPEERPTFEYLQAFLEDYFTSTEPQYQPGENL
Sequence of Epidermal growth factor receptor (P00533 whole entry): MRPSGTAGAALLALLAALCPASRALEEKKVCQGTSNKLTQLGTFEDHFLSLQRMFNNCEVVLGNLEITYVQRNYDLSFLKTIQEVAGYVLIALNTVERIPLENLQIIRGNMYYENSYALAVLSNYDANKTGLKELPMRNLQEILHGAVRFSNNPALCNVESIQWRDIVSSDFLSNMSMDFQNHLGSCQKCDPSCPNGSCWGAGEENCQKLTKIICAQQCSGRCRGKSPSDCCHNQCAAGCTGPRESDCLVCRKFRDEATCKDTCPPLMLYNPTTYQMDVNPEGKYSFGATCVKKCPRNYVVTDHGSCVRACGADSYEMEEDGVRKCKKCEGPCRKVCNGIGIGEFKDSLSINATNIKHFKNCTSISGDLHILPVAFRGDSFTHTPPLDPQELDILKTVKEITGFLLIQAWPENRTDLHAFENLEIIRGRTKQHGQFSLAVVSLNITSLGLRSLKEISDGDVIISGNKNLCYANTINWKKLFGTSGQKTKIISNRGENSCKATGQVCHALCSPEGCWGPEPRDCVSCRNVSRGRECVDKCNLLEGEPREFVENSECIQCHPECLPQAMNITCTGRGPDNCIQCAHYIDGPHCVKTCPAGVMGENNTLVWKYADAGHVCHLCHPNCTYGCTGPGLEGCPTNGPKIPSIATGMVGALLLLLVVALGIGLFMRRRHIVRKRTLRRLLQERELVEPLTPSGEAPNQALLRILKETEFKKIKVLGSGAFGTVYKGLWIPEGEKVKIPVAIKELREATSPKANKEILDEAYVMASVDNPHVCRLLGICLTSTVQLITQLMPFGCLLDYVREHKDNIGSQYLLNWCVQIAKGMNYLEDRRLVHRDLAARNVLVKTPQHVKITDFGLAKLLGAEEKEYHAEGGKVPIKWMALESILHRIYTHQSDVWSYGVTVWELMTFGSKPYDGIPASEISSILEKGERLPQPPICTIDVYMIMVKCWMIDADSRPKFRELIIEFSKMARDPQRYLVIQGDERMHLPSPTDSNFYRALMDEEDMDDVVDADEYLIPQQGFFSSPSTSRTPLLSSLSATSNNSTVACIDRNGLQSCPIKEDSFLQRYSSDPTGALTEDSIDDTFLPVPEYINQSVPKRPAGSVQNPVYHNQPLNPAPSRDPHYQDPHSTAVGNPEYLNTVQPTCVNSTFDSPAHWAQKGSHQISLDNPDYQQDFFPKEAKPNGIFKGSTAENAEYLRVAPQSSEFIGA

Regarding `Nc1nccn2c1c(-c1cc3cccc(Cl)c3[nH]1)nc2[C@H]1CC[C@H](C(=O)O)CC1`, in the assay on GEO, the result was Active. For the same molecule, the inhibition result in the assay on Mus musculus [1] and in the assay with Mus musculus [2] was “Active” in each case. Besides, the Activity in assay [3] came out at 72%. In assay [4], the outcome was inactive. For the same molecule, the IC50 in assay [5] and in assay [6] was above 40 µM in each case. In assay [7], this molecule registered an inhibition above 90%.
